According to ChEMBL document CHEMBL4706641, “Novel Carboline Fungal Histone Deacetylase (HDAC) Inhibitors for Combinational Treatment of Azole-Resistant Candidiasis” (J Med Chem, 2021):
Converted amounts (≈) assume the structure as drawn. The source made the active and inactive calls.

Experiments:
Candida albicans [1] = test: Antifungal activity against Candida albicans 0304103 infected in ICR mouse model of candidiasis assessed as reduction in fungal invasion by measuring clusters of fungal infiltration in renal pelvis at 1 mg/kg, ip dosed 24 hrs post infection and measured after 5 days by H and E staining based microscopical analysis; format: functional, organism-based; conditions: time 5.0 day
Candida albicans [2] = test: Antifungal activity against Candida albicans 0304103 incubated for 48 hrs by microdilution assay; format: functional
Procedure, shortened: (§1)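 Checkerboard broth microdilution per CLSI M27-A3 (modified), clinical Candida isolates. Exponential cells in RPMI 1640 (MOPS-buffered) at 10³ cells/mL; fluconazole 0.25–64 μg/mL crossed with test compound 2–64 μg/mL (final). 48 h at 35 °C; OD630 read with background subtracted. MIC80 = 80% growth inhibition; FICI ≤0.5 synergy, >4 antagonism.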

Candida albicans [3] = test: Antifungal activity against Candida albicans 0304103 at 64 ug/ml incubated for 48 hrs by microdilution assay; format: functional, organism-based; conditions: dose 64.0 µg/ml
Procedure, shortened: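 Checkerboard microdilution adapted from CLSI M27-A3. Exponential-phase cells resuspended at 10³ cells/mL in RPMI 1640 buffered with 0.165 M MOPS. Final concentrations were fluconazole 0.25–64 μg/mL and test compound 2–64 μg/mL. Plates were held 48 h at 35 °C and read at OD630 with background subtracted. MIC80 was used, and the FICI cut-offs were synergy ≤0.5 and antagonism >4.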

Pichia kudriavzevii [4] = test: Antifungal activity against Candida krusei 10153 incubated for 48 hrs by microdilution assay; format: functional; procedure, shortened: as §1
Candida albicans [5] = test: Effect on CDR2 mRNA expression in Candida albicans 0304103 at 32 ug/ml incubated for 24 hrs by RT-PCR analysis; format: functional; conditions: dose 32.0 µg/ml
Procedure, shortened: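 C. albicans 0304103 was started at 1 × 10⁶ cells/mL and treated with DMSO control, fluconazole 32 μg/mL, test compound 32 μg/mL, or both. Cultures were held in YEPD at 35 °C for 24 h, then total RNA was extracted and reverse-transcribed. Real-time PCR ran 40 cycles. Fold change was calculated by 2^−ΔΔCt against ACT1.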

Candida albicans [6] = test: Induction of morphological changes in Candida albicans assessed as reduction in morphological conversion from yeast to hypha forms at 32 ug/ml incubated for 3 hrs by inverse fluorescence microscopy; format: functional, organism-based; conditions: dose 32.0 µg/ml
Procedure, shortened: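 Exponential-phase C. albicans were suspended in Spider medium ([…], 2% NaHCO₃, […]) at 2 × 10⁶ cells/mL. Drugs were added alone or combined, with DMSO as control. After 3 h at 37 °C, cells were imaged by inverted fluorescence microscopy. Three independent experiments were run.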

Candida albicans [7] = test: Antifungal activity against Candida albicans 10061 incubated for 48 hrs by microdilution assay; format: functional; procedure, shortened: as §1
Candida albicans [8] = test: Antifungal activity against Candida albicans 0304103 infected in ICR mouse model of candidiasis assessed as reduction in morphological changes of budded-to-hyphal transition at 1 mg/kg, ip dosed 24 hrs post infection and measured after 5 days by H and E staining based microscopical analysis; format: functional, organism-based; conditions: time 5.0 day
Candida albicans [9] = test: Antifungal activity against Candida albicans 9172 incubated for 48 hrs by microdilution assay; format: functional; procedure, shortened: as §1
Candida albicans [10] = test: Antifungal activity against Candida albicans 0304103 infected in ICR mouse model of candidiasis assessed as reduction in kidney fungal burden at 1 mg/kg, ip dosed 24 hrs post infection and measured after 5 days; format: functional, organism-based; conditions: time 5.0 day
Candida albicans [11] = test: Antifungal activity against Candida albicans 4108 incubated for 48 hrs by microdilution assay; format: functional; procedure, shortened: as §1
Candida albicans [12] = test: Antifungal activity against Candida albicans 9884 incubated for 48 hrs by microdilution assay; format: functional; procedure, shortened: as §1
Candida albicans [13] = test: Inhibition of biofilm formation in Candida albicans 0304103 at 2 to 32 ug/ml incubated for 24 hrs by XTT reduction assay; format: functional, organism-based; conditions: dose 2-32 µg/ml
Procedure, shortened: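 C. albicans 0304103 at 1.0 × 10⁶ CFU/mL in RPMI 1640 was allowed to adhere for 90 min at 37 °C, then washed with PBS. Fresh medium was added with fluconazole 2–32 μg/mL and/or test compound 0.12–64 μg/mL, followed by 24 h at 37 °C. Biofilm was measured semiquantitatively by XTT reduction at OD490. Three independent experiments were run.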

Candida albicans [14] = test: Synergistic antifungal activity against azole-resistant Candida albicans assessed as potentiation of VRC antifungal activity by measuring VRC incubated for 48 hrs in presence of fluconazole by checkerboard microdilution assay; format: functional
Candida albicans [15] = test: Synergistic antifungal activity against azole-resistant Candida albicans assessed as potentiation of ITC antifungal activity by measuring ITC incubated for 48 hrs in presence of fluconazole by checkerboard microdilution assay; format: functional
Candida albicans [16] = test: Synergistic antifungal activity against Candida albicans 0304103 incubated for 48 hrs in presence of fluconazole by microdilution assay; format: functional; procedure, shortened: as §1
Candida albicans [17] = test: microbe, parasite or virus in culture; format: functional, 0304103
Candida albicans [18] = test: Synergistic antifungal activity against Candida albicans 0304103 assessed as potentiation of fluconazole antifungal activity by measuring FICI incubated for 48 hrs in presence of fluconazole by checkerboard microdilution assay; format: functional; procedure, shortened: as §1
Candida albicans [19] = test: Synergistic antifungal activity against Candida albicans 9884 incubated for 48 hrs in presence of fluconazole by microdilution assay; format: functional; procedure, shortened: as §1
Candida albicans [20] = test: Synergistic antifungal activity against Candida albicans 4108 assessed as fluconazole MIC incubated for 48 hrs in presence of fluconazole by microdilution assay (reference value: fluconazole alone MIC = >[…] ug/ml); format: functional
Candida albicans [21] = test: Synergistic antifungal activity against Candida albicans 9884 assessed as fluconazole MIC incubated for 48 hrs in presence of fluconazole by microdilution assay (reference value: fluconazole alone MIC = >[…] ug/ml); format: functional
Pichia kudriavzevii [22] = test: Synergistic antifungal activity against Candida krusei 10153 incubated for 48 hrs in presence of fluconazole by microdilution assay; format: functional; procedure, shortened: as §1
Candida albicans [23] = test: Synergistic antifungal activity against Candida albicans 10061 assessed as fluconazole MIC incubated for 48 hrs in presence of fluconazole by microdilution assay (reference value: fluconazole alone MIC = >[…] ug/ml); format: functional
Pichia kudriavzevii [24] = test: Synergistic antifungal activity against Candida krusei 10153 assessed as fluconazole MIC incubated for 48 hrs in presence of fluconazole by microdilution assay (reference value: fluconazole alone MIC = […] ug/ml); format: functional
Candida albicans [25] = test: Synergistic antifungal activity against Candida albicans 9172 incubated for 48 hrs in presence of fluconazole by microdilution assay; format: functional; procedure, shortened: as §1
Candida albicans [26] = test: Synergistic antifungal activity against Candida albicans 4108 incubated for 48 hrs in presence of fluconazole by microdilution assay; format: functional; procedure, shortened: as §1
Candida albicans [27] = test: Synergistic antifungal activity against Candida albicans 10061 incubated for 48 hrs in presence of fluconazole by microdilution assay; format: functional; procedure, shortened: as §1
Candida albicans [28] = test: Synergistic antifungal activity against Candida albicans 9172 assessed as fluconazole MIC incubated for 48 hrs in presence of fluconazole by microdilution assay (reference value: fluconazole alone MIC = >[…] ug/ml); format: functional
Cryptococcus neoformans = test: Antifungal activity against Cryptococcus neoformans; format: functional
[29] = Candida albicans, 0304103, read-out: MIC80
[30] = Candida albicans, 0304103, time 48 hrs, read-out: MIC80

| Compound | MIC80 (Candida albicans [2]; [29]) [µg/mL] | fractional inhibitory concentration index (FICI) (Candida albicans [14]) | fractional inhibitory concentration index (FICI) (Candida albicans [15]) | MIC80 (Candida albicans [16]) [µg/mL] | MIC80 (Candida albicans [17]; [30]) [µg/mL] | fractional inhibitory concentration index (FICI) (Candida albicans [18]) | further results |
| --- | --- | --- | --- | --- | --- | --- | --- |
| OC(Cn1cncn1)(Cn1cncn1)c1ccc(F)cc1F [FLUCONAZOLE] | > 64 |  |  |  |  |  | Activity (Candida albicans [1]): inactive; Activity (Candida albicans [3]): inactive; MIC80 (Pichia kudriavzevii [4]): 64 µg/mL (≈ 209 µM); Activity (Candida albicans [5]): inactive; Activity (Candida albicans [6]): inactive; MIC80 (Candida albicans [7]): > 64 µg/mL; Activity (Candida albicans [8]): inactive; MIC80 (Candida albicans [9]): > 64 µg/mL; Activity (Candida albicans [10]): inactive; MIC80 (Candida albicans [11]): > 64 µg/mL; MIC80 (Candida albicans [12]): > 64 µg/mL; inhibition (Candida albicans [13]): inactive |
| COc1cccc2c3c(n(CCCOc4ccc(CC(=O)NO)cc4)c12)CNCC3 | > 64 | 0.035 | 0.035 | 2 | 1 (≈ 2.44 µM) | 0.047 |  |
| O=C(Cc1ccc(OCCCn2c3c(c4c(Cl)cccc42)CCNC3)cc1)NO | > 64 | 0.035 | 0.035 | 2 | 0.5 (≈ 1.21 µM) | 0.039 |  |
| O=C(Cc1ccc(OCCCn2c3c(c4ccccc42)CCNC3)cc1)NO | > 64 | 0.035 | 0.035 | 4 | 0.5 (≈ 1.32 µM) | 0.07 |  |
| COc1ccc2c(c1)c1c(n2CCCOc2ccc(CC(=O)NO)cc2)CNCC1 | > 64 | 0.035 | 0.035 | 8 | 0.5 (≈ 1.22 µM) | 0.13 |  |
| Cc1ccc2c(c1)c1c(n2CCCOc2ccc(CC(=O)NO)cc2)CNCC1 | > 64 | 0.035 | 0.035 | 4 | 1 (≈ 2.54 µM) | 0.078 |  |
| O=C(CCCCCCC(=O)Nc1ccccc1)NO [VORINOSTAT] |  |  |  |  |  |  | MIC80 (Candida albicans [2]): >64 µg/mL; MIC80 (Candida albicans [17]; 48 h): 0.25 µg/mL (≈ 0.946 µM) |
| CN1CCc2c(c3ccccc3n2Cc2ccc(C(=O)NO)cc2)C1 [TUBASTATIN A] |  |  |  |  |  |  | MIC80 (Pichia kudriavzevii [4]): > 64 µg/mL; MIC80 (Candida albicans [19]): 4 µg/mL; MIC80 (Candida albicans [20]): 0.5 µg/mL; MIC80 (Candida albicans [7]): > 64 µg/mL; MIC80 (Candida albicans [21]): 1 µg/mL; MIC80 (Pichia kudriavzevii [22]): 64 µg/mL; MIC80 (Candida albicans [23]): 0.5 µg/mL; MIC80 (Pichia kudriavzevii [24]): 32 µg/mL; MIC80 (Candida albicans [9]): > 64 µg/mL; MIC80 (Candida albicans [11]): > 64 µg/mL; MIC80 (Candida albicans [25]): 16 µg/mL; MIC80 (Candida albicans [26]): 8 µg/mL; MIC80 (Candida albicans [27]): 2 µg/mL; MIC80 (Candida albicans [12]): > 64 µg/mL; MIC80 (Candida albicans [28]): 0.5 µg/mL |
| Clc1ccc(OCCCn2c3c(c4cc(Cl)ccc42)CCNC3)cc1.O=C(O)C(F)(F)F |  |  |  |  |  |  | MIC80 (Cryptococcus neoformans): 0.25 µg/mL |
| O=C(Cc1ccc(OCCCn2c3c(c4cc(F)ccc42)CCNC3)cc1)NO | > 64 | 0.035 | 0.035 | 2 | 2 (≈ 5.03 µM) | 0.062 |  |
| O=C(Cc1ccc(OCCCn2c3c(c4c(Br)cccc42)CCNC3)cc1)NO | > 64 | 0.035 | 0.035 | 4 | 0.25 (≈ 0.545 µM) | 0.066 |  |
| O=C(Cc1ccc(OCCCn2c3c(c4ccc(Br)cc42)CCNC3)cc1)NO | > 64 | 0.035 | 0.035 | 2 | 0.5 (≈ 1.09 µM) | 0.039 |  |
| O=C(Cc1ccc(OCCCn2c3c(c4ccc(Cl)cc42)CCNC3)cc1)NO | 64 (≈ 155 µM) | 0.035 | 0.035 | 2 | 1 (≈ 2.42 µM) | 0.047 |  |
| O=C(Cc1ccc(OCCCn2c3c(c4cc(Br)ccc42)CCNC3)cc1)NO | 64 (≈ 140 µM) | 0.035 | 0.035 | 2 | 0.25 (≈ 0.545 µM) | 0.035 |  |
| O=C(Cc1ccc(OCCCn2c3c(c4ccc(F)cc42)CCNC3)cc1)NO | > 64 | 0.035 | 0.035 | 2 | 1 (≈ 2.52 µM) | 0.047 |  |
